The values that follow come from ChEMBL document CHEMBL1629705, “PSI-7851, a pronucleotide of beta-D-2'-deoxy-2'-fluoro-2'-C-methyluridine monophosphate, is a potent and pan-genotype inhibitor of hepatitis C virus replication” (Antimicrob Agents Chemother, 2010).

Molecules are shown by their SMILES. Calls of active or inactive are those of the source. No cut-off for these calls is given here. Where only a bound is given, the exact number is not on record here.

Data set [1] concerns the target T1, DNA-directed RNA polymerase II subunit RPB1 (Homo sapiens, UniProt P24928). The data set can be described thus: Inhibition of human RNA polymerase 2 assessed as synthesis of RNA products at 500 uM. The gist of the method: (§1)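 In vitro transcription by HeLa nuclear extract from CMV immediate-early promoter DNA. Mix: 400 μM ATP, CTP and UTP, 16 μM GTP, [α-32P]GTP, 3 mM MgCl2, in 20 mM HEPES pH 7.9 buffer with KCl, EDTA, DTT and glycerol. Inhibitor up to 1 mM. 30°C for 60 min. RNA purified, run on 6% sequencing gel and quantified by phosphorimager.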

The next data set addresses DNA polymerase beta (Homo sapiens, UniProt P06746). Nature of the data set: Inhibition of human DNA polymerase beta assessed as incorporation of [alpha-32P]dCTP up to 1mM preincubated for 30 mins by whatman DE81 paper binding assay. The gist of the method:
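Human DNA polymerase β at 18 μg/ml final, in 50 mM Tris pH 7.5, 50 mM NaCl, 5 mM MgCl2, activated calf thymus DNA and 20 μM each dNTP with [α-32P]dCTP. Triphosphate up to 1 mM. 37°C, stopped at 30 min with EDTA. Products quantified by DE81 paper binding; IC50 by nonlinear fit.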

In data set [2] the target is T1, DNA-directed RNA polymerase II subunit RPB1. Nature of the data set: Inhibition of human RNA polymerase 2. The gist of the method: as §1
Data set [3] is described as follows: Inhibition of Hepatitis C virus genotype 3a recombinant NS5B polymerase after 3 hrs by phosphor imaging. More on the design: species or system Hepatitis C virus subtype 3a. The gist of the method: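 C-terminal Δ21-truncated NS5B: 1b Con1 and 2a JFH-1 expressed in E. coli; 3a and 4a cloned from patient serum. Mix: 1 μM each NTP, [α-32P]UTP, 20 ng/μl genotype 1b(−) IRES RNA template, 40 ng/μl enzyme, 1 mM MgCl2, 0.75 mM MnCl2, 2 mM DTT, 50 mM HEPES pH 7.5. Run at 27°C: 30 min (1b, 2a) or 3 h (3a, 4a). EDTA quench, products on membrane read by phosphorimager. Duplicates; IC50 calculated.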

Data set [4] can be described thus: Cytotoxicity against human HeLaP4 cells. It is filed as cell-based.
Data set [5] concerns Hepatitis C virus. The data set can be described thus: Antiviral activity against Hepatitis C virus H77 harboring Htat protein assessed as viral RNA level by quantitative real-time PCR. The data set is classed as functional, organism-based, Hepacivirus hominis. The following applies: genotype 1a H77. (Quantitative PCR measures a nucleic acid by following its amplification.)

The test system of data set [6] is Hepatitis C virus. The data set can be described thus: Antiviral activity against Hepatitis C virus assessed as log reduction in viral RNA at 2 uM after 3 weeks. The data set is classed as functional, Hepacivirus hominis. The gist of the method:
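ET-lunet replicon cells seeded at 1 × 10^5/well without G418, treated at 0.1, 1 or 2 μM (final DMSO 0.5%). Passaged 1:3–1:4 every 3–4 days for 3 weeks with fresh compound. Then compound withdrawn and cells grown 3 more weeks in 0.25 mg/ml G418. HCV RNA by RT-PCR (ΔΔCt vs rRNA and DMSO controls, log change). Colonies fixed in formaldehyde and stained with crystal violet at 6 weeks.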

A short description of data set [7]: Cytotoxicity against human HepG2 cells assessed as effect on cellular GAPDH RNA level after 8 days by quantitative real-time PCR. The data set is classed as cell-based.
A short description of data set [8]: Cytotoxicity against human HepG2 cells assessed as inhibition of mitochondrial DNA synthesis. It is filed as cell-based. The gist of the method: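 HepG2 or CEM cells incubated 14 days with compound up to 100 μM, ddC as control. Medium and compound replenished on days 7 and 11. Mitochondrial COXII gene and nuclear rDNA measured by multiplex quantitative RT-PCR.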

The test system of data set [9] is Hepatitis C virus. The data set can be described thus: Antiviral activity against Hepatitis C virus assessed as clearance of HCV from replicon cells at 1 uM. Particulars: Hepacivirus hominis. The data set is classed as functional, organism-based. The method, boiled down:
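ET-lunet replicon cells, 1 × 10^5/well, no G418, with compound at 0.1, 1 or 2 μM (final DMSO 0.5%). Passaged 1:3 or 1:4 every 3–4 days for 3 weeks with fresh compound, then 3 more weeks with 0.25 mg/ml G418 and no inhibitor. HCV RNA by RT-PCR normalized to rRNA (ΔΔCt vs DMSO) at each passage. Crystal violet colony staining at 6 weeks.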
For orientation: Replicon systems follow genome replication, usually without infectious particles.

The test system of data set [10] is Hepatitis C virus. Nature of the data set: Selectivity ratio of EC90 for Hepatitis C virus harboring NS5B polymerase S96T mutant gene to EC90 for HCV harboring wild type NS5B polymerase. It is filed as functional, Hepacivirus hominis.
For data set [11], the system named is Hepatitis C virus. The data set can be described thus: Antiviral activity against Hepatitis C virus Con1 infected in human lunet cells assessed as inhibition of viral RNA replication after 4 days by luciferase reporter gene assay. It is filed as functional, organism-based, Hepacivirus hominis. Particulars: 96 h. The method, boiled down: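 Genotype 1b Con1 subgenomic replicon cells (ET-lunet, 3,000 cells/well, firefly luciferase ET replicon; clone A, 1,500 cells/well) incubated 4 days with serially diluted compound. Replication read by luciferase luminescence and/or real-time RT-PCR.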
(In general: Reporter assays use an easily measured gene product as a stand-in for the process of interest.)

In another data set the test system is Hepatitis B virus. The data set can be described thus: Antiviral activity against Hepatitis B virus infected in human HepAD38 cells by quantitative real-time PCR. It is filed as functional, organism-based.

As for `C[C@@]1(F)[C@H](O)[C@@H](COP(=O)(O)OP(=O)(O)OP(=O)(O)O)O[C@H]1n1ccc(=O)[nH]c1=O` [GS-461203], the inhibition in data set [1] turned out to be 85%. Besides, the IC50 on DNA polymerase beta is over 1000 µM; in data set [2], over 500 µM; in [3], 0.7 µM.
In the case of `CC(C)OC(=O)[C@H](C)NP(=O)(OC[C@H]1O[C@@H](n2ccc(=O)[nH]c2=O)[C@](C)(F)[C@@H]1O)Oc1ccccc1` (stereo not given in full), the cytotoxic concentration (CC50) in data set [4] is over 100 µM. The results for the EC50 in the data set on Hepatitis C virus [5], with Hepatitis C virus [11] and with Hepatitis B virus were 0.43 µM, 1.34 µM and over 100 µM, respectively. The concentration for an effect of 90% (EC90) was 1.22 µM with Hepatitis C virus [5] and 3.81 µM in the data set on Hepatitis C virus [11]. In addition, the FC in the data set with Hepatitis C virus [6] is over 5. Moreover, in [7], the CC50 at 192 h is over 100 µM. For the same compound, in data set [8], the CC90 is under 3 µM. Also, the outcome in the data set with Hepatitis C virus [9] was Active. For the same compound, in the data set on Hepatitis C virus [10], the Selectivity ratio is 0.66.

The term inhibition denotes the percentage by which the read-out fell short of the control. The term IC50 denotes the concentration needed to halve the response being measured. As usually defined, the CC50 is the concentration that lowers cell viability or growth by half. One may read the EC50 as the concentration giving half of the maximal effect. As a reminder, the EC90 is the point of the concentration-response curve where the effect stands at 90%.
